Measured values pooled from the literature.
Protocols differ between the studies behind these lines.
ACSL4: Long-chain-fatty-acid--CoA ligase 4 (ACSL4, Homo sapiens, UniProt O60488)
CDK7: Cyclin-dependent kinase 7 (CDK7, Homo sapiens, UniProt P50613)
PTGER4: Prostaglandin E2 receptor EP4 subtype (PTGER4, Homo sapiens, UniProt P35408)

SMILES	target	effect on	mode	technique	concentration	endpoint	result
CCCCC(=O)Nc1ccc(-c2ccc3ncn(CCC)c(=O)c3c2)cn1	Dual specificity protein kinase TTK (TTK, Homo sapiens, UniProt P33981)	binding		competition with immobilised ligand	0.5 µM	remaining binding	64%
COc1cccc2c(N3CCC(CCP(=O)(O)O)CC3)ncnc12	Ectonucleotide pyrophosphatase/phosphodiesterase family member 1 (Enpp1, Mus musculus, UniProt P06802)	binding		SPR		residence time	9 min
O=C(/C=C/c1ccc(O)c(O)c1)O[C@H](Cc1ccc(O)c(O)c1)C(=O)O	Peroxiredoxin-1 (PRDX1, Homo sapiens, UniProt Q06830)	thermal stability		DSF	800 µM	ΔTm	9.31 °C
O=C1NC(=O)C(Cc2ccc(N3CCN(c4ccccn4)CC3)cc2)S1 (stereo not shown)	ACSL4	enzyme activity	inhibitor		10 µM	inhibition	42%
Cc1cc(S(=O)(=O)N[C@H]2CC[C@H](CN3CCN(c4ccc(C5CCC(=O)NC5=O)cc4F)CC3)CC2)ccc1Nc1ncc(C(F)(F)F)c(N2CCC[C@](C)(O)C2)n1 (stereo partly shown)	CDK7	binding		competition with immobilised ligand	1 µM	remaining binding	55%
C1=C/COCc2cc(ccc2OCCN2CCCC2)Nc2nccc(n2)-c2cccc(c2)COC/1	Serine/threonine-protein kinase MAK (MAK, Homo sapiens, UniProt P20794)	binding			0.1 µM	remaining binding	100%
C#Cc1cc(-c2cc(Nc3nc(N[C@@H](C)c4ccc(F)cn4)ncc3Cl)n[nH]2)ccc1C=O	Serine/threonine-protein kinase 33 (STK33, Homo sapiens, UniProt Q9BYT3)	enzyme activity	inhibitor		0.2 µM	inhibition	7.93%
CNS(=O)(=O)c1ccc(Nc2ncc(C(F)(F)F)c(N3CCC[C@](C)(O)C3)n2)c(C)c1	Mitogen-activated protein kinase 7 (MAPK7, Homo sapiens, UniProt Q13164)	binding		competition with immobilised ligand	1 µM	remaining binding	14%
Cc1cc(F)cc2c(CCC(=O)N[C@@H]3C(=O)NC[C@H]3O)c(-c3ccc(F)cc3)[nH]c12	3',5'-cyclic-AMP phosphodiesterase 4D (PDE4D, Homo sapiens, UniProt Q08499)	enzyme activity	inhibitor		10 µM	inhibition	17%
C[C@]1(O)CCCN(c2nc(Nc3ccc(S(=O)(=O)N[C@H]4CC[C@H](CN5CCN(c6ccc(C7CCC(=O)NC7=O)cc6F)CC5)CC4)cc3F)ncc2C(F)(F)F)C1 (stereo partly shown)	CDK7	binding		competition with immobilised ligand	1 µM	remaining binding	85%
COC(=O)/C=C/c1ccc(OCCN(C)C(=O)c2ccccc2)cc1	ACSL4	thermal stability		DSF	5 µM	ΔTm	5.3 °C
CCN1/C(=C/C(C)=O)Sc2ccc(F)cc21	PTGER4	ligand displacement		radioligand	10 µM	inhibition	4.39%
NC/C(=C\F)COc1cccc(Cn2c(=S)[nH]c(=O)c3[nH]cnc32)c1	PTGER4	ligand displacement		radioligand	10 µM	inhibition	< 50%
